Measurements: ChEMBL document CHEMBL3259768, “Structure-activity relationships for vitamin D3-based aromatic a-ring analogues as hedgehog pathway inhibitors” (J Med Chem, 2014)
The source made the active and inactive calls. No cut-off for these calls is given here.

Columns and labels:
[1] = Inhibition of hedgehog signaling pathway-mediated GLI1 mRNA expression in mouse C3H10T1/2 cells assessed as residual activity at 5 uM after 24 hrs by RT-PCR analysis relative to 20alpha-hydroxycholesterol/22(S)-hydroxycholesterol; format: cell-based; conditions: C3H 10T1/2
Summary of the method: (§1)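 C3H10T1/2 cells co-treated with analogue and the oxysterol Hh activators 20α-hydroxycholesterol plus 22(S)-hydroxycholesterol (5 μM each) for 24 h. Gli1 mRNA measured by qPCR as % of OHC-only control (100%). Analogue at 5 μM, or at 0.5 μM where stated.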

[2] = molecular target: T1, Vitamin D3 receptor (Mus musculus) (UniProt P48281); experiment: Activation of VDR in mouse C3H10T1/2 cells assessed as upregulation of CYP24A1 mRNA expression at 5 uM after 24 hrs by RT-PCR analysis relative to DMSO-treated control; format: cell-based; conditions: C3H 10T1/2
T1 sequence (whole entry): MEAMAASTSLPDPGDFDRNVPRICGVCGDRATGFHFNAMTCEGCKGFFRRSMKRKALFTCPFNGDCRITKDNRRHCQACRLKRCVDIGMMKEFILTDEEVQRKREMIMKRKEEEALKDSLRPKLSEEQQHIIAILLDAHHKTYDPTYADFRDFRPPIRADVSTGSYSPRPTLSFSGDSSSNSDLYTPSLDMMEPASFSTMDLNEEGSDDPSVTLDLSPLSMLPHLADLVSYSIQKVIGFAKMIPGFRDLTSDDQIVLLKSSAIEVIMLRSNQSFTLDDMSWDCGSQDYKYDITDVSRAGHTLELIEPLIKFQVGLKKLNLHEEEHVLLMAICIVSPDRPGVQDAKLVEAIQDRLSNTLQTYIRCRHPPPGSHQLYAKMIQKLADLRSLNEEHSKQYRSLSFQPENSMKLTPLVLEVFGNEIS
Summary of the method: (§2)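 Cyp24A1 mRNA read by qPCR after 24 h exposure at 5 μM. Up-regulation normalized to DMSO control, set to 1.0.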

[3] = Inhibition of hedgehog signaling pathway-mediated GLI1 mRNA expression in mouse C3H10T1/2 cells after 24 hrs by RT-PCR analysis; format: cell-based; conditions: for inhibition: C3H 10T1/2; for IC50: C3H 10T1/2, 24 h
Summary of the method: (§3)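 OHC-stimulated C3H10T1/2 cells (20α- and 22(S)-hydroxycholesterol, 5 μM each) given analogue at a range of concentrations. Gli1 and Ptch mRNA quantified by qPCR. IC50 given as mean ± SEM of at least two experiments run in triplicate.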

[4] = molecular target: T2, Vitamin D3 receptor (Homo sapiens) (UniProt P11473); experiment: Competitive binding affinity to full length human VDR by fluorescence polarization assay
T2 sequence (whole entry): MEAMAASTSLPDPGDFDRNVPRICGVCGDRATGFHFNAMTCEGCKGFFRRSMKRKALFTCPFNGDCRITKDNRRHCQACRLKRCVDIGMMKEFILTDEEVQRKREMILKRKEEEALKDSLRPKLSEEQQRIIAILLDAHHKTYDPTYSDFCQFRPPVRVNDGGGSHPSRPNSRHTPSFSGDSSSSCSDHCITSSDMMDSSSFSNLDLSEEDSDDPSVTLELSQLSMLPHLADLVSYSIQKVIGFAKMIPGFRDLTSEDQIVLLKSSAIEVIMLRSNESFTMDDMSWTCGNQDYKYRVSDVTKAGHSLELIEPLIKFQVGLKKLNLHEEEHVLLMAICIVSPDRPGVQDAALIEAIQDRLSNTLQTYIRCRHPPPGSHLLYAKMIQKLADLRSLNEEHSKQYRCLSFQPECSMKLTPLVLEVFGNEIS
Summary of the method: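 Fluorescence polarization competition against a tight-binding fluorescent ligand on full-length human VDR. Tested at up to 100 μM, with calcitriol as positive control. At least two separate experiments.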

[5] = molecular target: T1, Vitamin D3 receptor (Mus musculus); experiment: Activation of VDR in mouse ASZ001 cells assessed as upregulation of CYP24A1 mRNA expression at 5 uM after 24 hrs by RT-PCR analysis relative to DMSO-treated control; format: cell-based; summary of the method: as §2
[6] = Inhibition of hedgehog signaling pathway-mediated GLI1 mRNA expression in human DaOY cells after 24 hrs by RT-PCR analysis; format: cell-based
Summary of the method: (§4)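 ASZ001 (murine BCC) or DAOY (human medulloblastoma) cells given analogue at a range of concentrations. Gli1 and Ptch mRNA quantified by qPCR. IC50 given as mean ± SEM of at least two experiments in triplicate.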

[7] = Inhibition of hedgehog signaling pathway-mediated PTCH mRNA expression in mouse C3H10T1/2 cells after 24 hrs by RT-PCR analysis; format: cell-based; conditions: C3H 10T1/2, 24 h; summary of the method: as §3
[8] = molecular target: T2, Vitamin D3 receptor (Homo sapiens); experiment: Activation of VDR in human DaOY cells assessed as upregulation of CYP24A1 mRNA expression at 5 uM after 24 hrs by RT-PCR analysis relative to DMSO-treated control; format: cell-based; summary of the method: as §2
[9] = Inhibition of hedgehog signaling pathway-mediated PTCH mRNA expression in human DaOY cells after 24 hrs by RT-PCR analysis; format: cell-based; summary of the method: as §4
[10] = Inhibition of hedgehog signaling pathway-mediated GLI1 mRNA expression in mouse ASZ001 cells after 24 hrs by RT-PCR analysis; format: cell-based; conditions: ASZ001, 24 h; summary of the method: as §4
[11] = Inhibition of hedgehog signaling pathway-mediated PTCH mRNA expression in mouse ASZ001 cells up to 10 uM after 24 hrs by RT-PCR analysis; format: cell-based
[12] = Inhibition of hedgehog signaling pathway-mediated GLI1 mRNA expression in mouse C3H10T1/2 cells assessed as residual activity at 0.5 uM after 24 hrs by RT-PCR analysis relative to 20alpha-hydroxycholesterol/22(S)-hydroxycholesterol; format: cell-based; conditions: C3H 10T1/2; summary of the method: as §1
[13] = Inhibition of hedgehog signaling pathway-mediated GLI1 mRNA expression in mouse C3H10T1/2 cells after 24 hrs by RT-PCR analysis in presence of (1R,3aR,4S,7aR)-7a-methyl-1-((R)-6-methylheptan-2-yl)octahydro-1H-inden-4-yl 3-hydroxybenzoate; format: cell-based; conditions: C3H 10T1/2

## CC(C)CCC[C@@H](C)[C@H]1CC[C@H]2[C@@H](OC(=O)c3ccccc3Cl)CCC[C@]12C
[1]
  Activity: 109%
[2]
  fold change (FC): 0.9

## CC(C)CCC[C@@H](C)[C@H]1CC[C@H]2[C@@H](OC(=O)c3ccc(N)cc3)CCC[C@]12C
[3]
  inhibition: Dose-dependent effect
  IC50: 1 µM
[4]
  Activity: > 100 µM
[5]
  fold change (FC): 2.1
[1]
  Activity: 15.4%
[6]
  IC50: > 10 µM
[7]
  IC50: 2.9 µM
[8]
  fold change (FC): 2.2
[2]
  fold change (FC): 140
[9]
  IC50: > 10 µM
[10]
  IC50: 5.3 µM

## CC(C)CCC[C@@H](C)[C@H]1CC[C@H]2[C@@H](OC(=O)c3ncccc3O)CCC[C@]12C
[1]
  Activity: 36.5%
[2]
  fold change (FC): 3.1

## CC(C)CCC[C@@H](C)[C@H]1CC[C@H]2[C@@H](OC(=O)c3cc(O)cc(O)c3)CCC[C@]12C
[3]
  inhibition: Dose-dependent effect
  IC50: 1.8 µM
[4]
  Activity: > 100 µM
[5]
  fold change (FC): 3.6
[1]
  Activity: 8.6%
[6]
  IC50: 5.7 µM
[7]
  IC50: 4.5 µM
[8]
  fold change (FC): 0.3
[2]
  fold change (FC): 19
[9]
  IC50: > 10 µM
[10]
  IC50: 4.1 µM

## CC(C)CCC[C@@H](C)[C@H]1CC[C@H]2[C@@H](OC(=O)c3ccc4cc(O)ccc4c3)CCC[C@]12C
[1]
  Activity: 91.9%
[2]
  fold change (FC): 0.8

## CC(C)CCC[C@@H](C)[C@H]1CC[C@H]2[C@@H](OC(=O)c3ccc(Cl)cc3)CCC[C@]12C
[1]
  Activity: 77.7%
[2]
  fold change (FC): 0.8

## CC(C)CCC[C@@H](C)[C@H]1CC[C@H]2[C@@H](OC(=O)c3cccc(N)c3)CCC[C@]12C
[3]
  inhibition: Dose-dependent effect
  IC50: 1.3 µM
[5]
  fold change (FC): 2.5
[1]
  Activity: 2.4%
[6]
  IC50: 9.2 µM
[7]
  IC50: 2.5 µM
[8]
  fold change (FC): 0.5
[2]
  fold change (FC): 24.3
[9]
  IC50: > 10 µM
[10]
  IC50: 7.1 µM

## COc1ccc(C(=O)O[C@H]2CCC[C@]3(C)[C@@H]([C@H](C)CCCC(C)C)CC[C@@H]23)cc1
[1]
  Activity: 113%
[2]
  fold change (FC): 0.9

## CC(C)CCC[C@@H](C)[C@H]1CC[C@H]2[C@@H](OC(=O)c3ccoc3)CCC[C@]12C
[1]
  Activity: 91.5%
[2]
  fold change (FC): 2.2

## CC(C)CCC[C@@H](C)[C@H]1CC[C@H]2[C@@H](OC(=O)c3ccccc3O)CCC[C@]12C
[1]
  Activity: 115%
[2]
  fold change (FC): 1.2

## CC(C)CCC[C@@H](C)[C@H]1CC[C@H]2[C@@H](OC(=O)c3ccc(N(C)C)cc3)CCC[C@]12C
[1]
  Activity: 107%
[2]
  fold change (FC): 1.4

## CC(C)CCC[C@@H](C)[C@H]1CC[C@H]2[C@@H](OC(=O)c3cc4ccccc4[nH]3)CCC[C@]12C
[1]
  Activity: 84.5%
[2]
  fold change (FC): 2.7

## COc1ccccc1C(=O)O[C@H]1CCC[C@]2(C)[C@@H]([C@H](C)CCCC(C)C)CC[C@@H]12
[1]
  Activity: 98%
[2]
  fold change (FC): 0.9

## CC(C)CCC[C@@H](C)[C@H]1CC[C@H]2[C@@H](OC(=O)c3ccco3)CCC[C@]12C
[1]
  Activity: 95%
[2]
  fold change (FC): 1.7

## CC(C)CCC[C@@H](C)[C@H]1CC[C@H]2[C@@H](OC(=O)c3cccnc3)CCC[C@]12C
[1]
  Activity: 20.7%
[2]
  fold change (FC): 17.1

## CS(=O)(=O)c1ccc(C(=O)Nc2ccc(Cl)c(-c3ccccn3)c2)c(Cl)c1
[11]
  inhibition: inactive
[12]
  Activity: 4.8%
[13]
  inhibition: Active

## CC(C)CCC[C@@H](C)[C@H]1CC[C@H]2[C@@H](OC(=O)c3ccncc3)CCC[C@]12C
[1]
  Activity: 51.1%
[2]
  fold change (FC): 14.7

## CC(C)CCC[C@@H](C)[C@H]1CC[C@H]2[C@@H](OC(=O)c3ccsc3)CCC[C@]12C
[1]
  Activity: 109%
[2]
  fold change (FC): 1.3

## CC(C)CCC[C@@H](C)[C@H]1CC[C@H]2[C@@H](OC(=O)c3ccc(O)cc3)CCC[C@]12C
[3]
  inhibition: Dose-dependent effect
  IC50: 2.8 µM
[4]
  Activity: > 100 µM
[5]
  fold change (FC): 6.3
[1]
  Activity: 2.4%
[6]
  IC50: > 10 µM
[7]
  IC50: 3.3 µM
[8]
  fold change (FC): 1.5
[2]
  fold change (FC): 18.8
[9]
  IC50: > 10 µM
[10]
  IC50: 6.6 µM

## CC(C)CCC[C@@H](C)[C@H]1CC[C@H]2[C@@H](O)CCC[C@]12C
[1]
  Activity: 46.4%
[2]
  fold change (FC): 3.6

## CC(C)CCC[C@@H](C)[C@H]1CC[C@H]2[C@@H](OC(=O)c3cccc4ccccc34)CCC[C@]12C
[1]
  Activity: 82.3%
[2]
  fold change (FC): 2.7

## CC(C)CCC[C@@H](C)[C@H]1CC[C@H]2[C@@H](OC(=O)c3cc(O)c(O)c(O)c3)CCC[C@]12C
[3]
  inhibition: Dose-dependent effect
  IC50: 1.1 µM
[4]
  Activity: > 100 µM
[5]
  fold change (FC): 1.3
[1]
  Activity: 5.1%
[6]
  IC50: 9.2 µM
[7]
  IC50: 1.3 µM
[8]
  fold change (FC): 1
[2]
  fold change (FC): 11
[9]
  IC50: > 10 µM
[10]
  IC50: 8.1 µM

## CC(C)CCC[C@@H](C)[C@H]1CC[C@H]2[C@@H](OC(=O)c3cccnc3O)CCC[C@]12C
[1]
  Activity: 23%
[2]
  fold change (FC): 7.5

## CC(C)CCC[C@@H](C)[C@H]1CC[C@H]2[C@@H](OC(=O)c3ccc4ccccc4c3)CCC[C@]12C
[1]
  Activity: 77.4%
[2]
  fold change (FC): 3

## CC(C)CCC[C@@H](C)[C@H]1CC[C@H]2[C@@H](OC(=O)c3cccc4cc(O)ccc34)CCC[C@]12C
[1]
  Activity: 103%
[2]
  fold change (FC): 4.7

## CC(C)CCC[C@@H](C)[C@H]1CC[C@H]2[C@@H](OC(=O)c3cccs3)CCC[C@]12C
[1]
  Activity: 109%
[2]
  fold change (FC): 1.6

## CC(C)CCC[C@@H](C)[C@H]1CC[C@H]2[C@@H](OC(=O)c3ccccn3)CCC[C@]12C
[3]
  inhibition: Dose-dependent effect
  IC50: 4.7 µM
[4]
  Activity: > 100 µM
[5]
  fold change (FC): 4.8
[1]
  Activity: 14.1%
[6]
  IC50: > 10 µM
[7]
  IC50: 12.6 µM
[8]
  fold change (FC): 1.1
[2]
  fold change (FC): 57.1
[9]
  IC50: > 10 µM
[10]
  IC50: 4.8 µM
